Assays:
Mus musculus [1] = experiment: Inhibition of Shh pathway in mouse medulloblastoma allograft model assessed as reduction in tumor Gli-1 mRNA expression at 80 mg/kg, po administered as single dose measured after 8 hrs; type: functional
Summary of the method: (§1)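 Tumor-bearing medulloblastoma mice given a single oral 80 mg/kg dose. Tumor biopsies taken at timepoints up to 24 h; Hh-pathway inhibition measured as reduction of Gli-1 mRNA.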

Cytochrome P450 3A4 = Cytochrome P450 3A4 (Homo sapiens, UniProt P08684); experiment: Inhibition of CYP3A4; type: ADME
Chain of Cytochrome P450 3A4 (P08684 whole entry): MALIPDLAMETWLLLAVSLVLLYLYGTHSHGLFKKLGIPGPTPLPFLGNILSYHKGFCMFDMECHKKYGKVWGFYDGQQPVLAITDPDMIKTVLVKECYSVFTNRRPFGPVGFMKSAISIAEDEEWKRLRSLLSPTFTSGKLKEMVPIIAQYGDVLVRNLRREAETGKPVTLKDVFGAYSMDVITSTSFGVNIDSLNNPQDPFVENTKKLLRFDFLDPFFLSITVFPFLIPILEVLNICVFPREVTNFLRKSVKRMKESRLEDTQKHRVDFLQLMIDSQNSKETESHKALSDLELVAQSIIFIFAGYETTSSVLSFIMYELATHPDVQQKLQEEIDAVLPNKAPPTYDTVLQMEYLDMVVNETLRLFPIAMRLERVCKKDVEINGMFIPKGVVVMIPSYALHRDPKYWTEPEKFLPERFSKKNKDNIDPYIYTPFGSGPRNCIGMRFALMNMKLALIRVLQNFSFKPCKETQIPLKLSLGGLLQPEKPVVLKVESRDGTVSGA

[2] = Cmax in iv dosed dog; type: ADME, organism-based, Canis lupus familiaris; design: route intravenous; details: in vivo
Mus musculus [3] = experiment: Toxicity in mouse medulloblastoma allograft model assessed as adverse effects at 80 mg/kg, po qd for 3 weeks; type: organism-based; design: dose 80 mg/kg, route oral; details: in vivo, 504 h
Summary of the method: (§2)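 Primary mouse medulloblastoma allograft, subcutaneous. Mice randomized when tumors averaged 400 mm³. Oral dosing for 3 weeks, bid at 40, 80, 120 or 160 mg/kg, or 80 mg/kg qd. Compound given as a suspension in 0.24% SDS/0.5% Methocel, with a BID vehicle control. Tumor volume tracked over days; body weight, physical signs and mortality monitored.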

Cytochrome P450 2D6 = Cytochrome P450 2D6 (Homo sapiens, UniProt P10635); experiment: Inhibition of CYP2D6; type: ADME
Chain of Cytochrome P450 2D6 (P10635 whole entry): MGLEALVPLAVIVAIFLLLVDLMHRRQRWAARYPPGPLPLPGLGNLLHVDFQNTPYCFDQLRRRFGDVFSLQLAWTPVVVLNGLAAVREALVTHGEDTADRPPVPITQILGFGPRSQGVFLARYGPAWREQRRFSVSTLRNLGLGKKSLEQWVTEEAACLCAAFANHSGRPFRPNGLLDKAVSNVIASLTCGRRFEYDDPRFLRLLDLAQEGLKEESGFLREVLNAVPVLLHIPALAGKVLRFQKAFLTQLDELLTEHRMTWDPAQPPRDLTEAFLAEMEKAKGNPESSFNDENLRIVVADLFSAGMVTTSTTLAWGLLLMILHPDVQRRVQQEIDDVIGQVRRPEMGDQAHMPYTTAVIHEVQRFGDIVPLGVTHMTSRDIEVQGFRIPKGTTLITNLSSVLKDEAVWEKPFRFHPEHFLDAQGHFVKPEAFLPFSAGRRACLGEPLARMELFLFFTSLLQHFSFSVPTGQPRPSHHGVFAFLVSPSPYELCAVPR

Cytochrome P450 2C9 = Cytochrome P450 2C9 (Homo sapiens, UniProt P11712); experiment: Inhibition of CYP2C9; type: ADME
Chain of Cytochrome P450 2C9 (P11712 whole entry): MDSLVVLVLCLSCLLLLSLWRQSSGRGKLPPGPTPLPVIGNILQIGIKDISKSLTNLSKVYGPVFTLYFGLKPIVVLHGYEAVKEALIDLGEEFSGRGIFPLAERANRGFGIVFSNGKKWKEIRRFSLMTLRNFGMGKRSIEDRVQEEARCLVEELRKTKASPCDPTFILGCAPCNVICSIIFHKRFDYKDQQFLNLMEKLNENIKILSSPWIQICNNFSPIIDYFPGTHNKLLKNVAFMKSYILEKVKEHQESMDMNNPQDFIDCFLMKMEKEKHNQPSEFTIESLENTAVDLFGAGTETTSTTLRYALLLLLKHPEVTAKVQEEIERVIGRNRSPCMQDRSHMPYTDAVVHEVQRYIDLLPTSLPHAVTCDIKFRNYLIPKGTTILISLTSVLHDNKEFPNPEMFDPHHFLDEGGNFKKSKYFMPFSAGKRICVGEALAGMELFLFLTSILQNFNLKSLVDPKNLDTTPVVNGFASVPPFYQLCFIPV

Canis familiaris [4] = species: Canis familiaris; experiment: Clearance in dog; type: ADME, organism-based, Canis lupus familiaris; details: in vivo
Protein smoothened [5] = target: T1, Protein smoothened (Homo sapiens, UniProt Q99835); experiment: Displacement of BODIPY-cyclopamine from human Smo expressed in HEK293 cells in presence of 20% normal human serum; type: cell-based
T1 sequence (Q99835 whole entry): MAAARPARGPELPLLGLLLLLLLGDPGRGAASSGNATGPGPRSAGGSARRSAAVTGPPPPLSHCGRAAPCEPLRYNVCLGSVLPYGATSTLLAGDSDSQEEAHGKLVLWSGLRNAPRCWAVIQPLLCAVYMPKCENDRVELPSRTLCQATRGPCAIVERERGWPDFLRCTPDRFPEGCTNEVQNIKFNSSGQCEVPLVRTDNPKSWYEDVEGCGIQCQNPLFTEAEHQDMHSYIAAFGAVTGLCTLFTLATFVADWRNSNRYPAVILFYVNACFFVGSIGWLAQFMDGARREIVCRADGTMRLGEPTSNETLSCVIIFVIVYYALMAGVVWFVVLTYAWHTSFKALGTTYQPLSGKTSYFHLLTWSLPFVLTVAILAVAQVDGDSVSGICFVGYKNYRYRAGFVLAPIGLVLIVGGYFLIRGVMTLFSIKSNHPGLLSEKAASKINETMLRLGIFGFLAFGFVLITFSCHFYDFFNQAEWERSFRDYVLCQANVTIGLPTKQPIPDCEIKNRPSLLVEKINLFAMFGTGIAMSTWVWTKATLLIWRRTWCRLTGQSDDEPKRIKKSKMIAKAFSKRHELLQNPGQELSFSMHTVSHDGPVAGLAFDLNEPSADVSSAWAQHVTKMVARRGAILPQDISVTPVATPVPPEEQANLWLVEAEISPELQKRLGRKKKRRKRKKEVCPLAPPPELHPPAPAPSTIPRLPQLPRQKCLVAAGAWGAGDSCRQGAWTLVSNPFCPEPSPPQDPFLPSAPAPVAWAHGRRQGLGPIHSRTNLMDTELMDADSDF
Summary of the method: (§3)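 Competition binding: displacement of fluorescently labeled bodipy-cyclopamine from recombinant human Smo expressed in HEK-293 cells. Run in 2% fetal calf serum and, separately, in 20% normal human serum. IC50 values are means of at least five experiments.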

hERG (KCNH2) = hERG (KCNH2) (Homo sapiens, UniProt Q12809); experiment: Inhibition of human ERG at 30 uM
Chain of hERG (KCNH2) (Q12809 whole entry): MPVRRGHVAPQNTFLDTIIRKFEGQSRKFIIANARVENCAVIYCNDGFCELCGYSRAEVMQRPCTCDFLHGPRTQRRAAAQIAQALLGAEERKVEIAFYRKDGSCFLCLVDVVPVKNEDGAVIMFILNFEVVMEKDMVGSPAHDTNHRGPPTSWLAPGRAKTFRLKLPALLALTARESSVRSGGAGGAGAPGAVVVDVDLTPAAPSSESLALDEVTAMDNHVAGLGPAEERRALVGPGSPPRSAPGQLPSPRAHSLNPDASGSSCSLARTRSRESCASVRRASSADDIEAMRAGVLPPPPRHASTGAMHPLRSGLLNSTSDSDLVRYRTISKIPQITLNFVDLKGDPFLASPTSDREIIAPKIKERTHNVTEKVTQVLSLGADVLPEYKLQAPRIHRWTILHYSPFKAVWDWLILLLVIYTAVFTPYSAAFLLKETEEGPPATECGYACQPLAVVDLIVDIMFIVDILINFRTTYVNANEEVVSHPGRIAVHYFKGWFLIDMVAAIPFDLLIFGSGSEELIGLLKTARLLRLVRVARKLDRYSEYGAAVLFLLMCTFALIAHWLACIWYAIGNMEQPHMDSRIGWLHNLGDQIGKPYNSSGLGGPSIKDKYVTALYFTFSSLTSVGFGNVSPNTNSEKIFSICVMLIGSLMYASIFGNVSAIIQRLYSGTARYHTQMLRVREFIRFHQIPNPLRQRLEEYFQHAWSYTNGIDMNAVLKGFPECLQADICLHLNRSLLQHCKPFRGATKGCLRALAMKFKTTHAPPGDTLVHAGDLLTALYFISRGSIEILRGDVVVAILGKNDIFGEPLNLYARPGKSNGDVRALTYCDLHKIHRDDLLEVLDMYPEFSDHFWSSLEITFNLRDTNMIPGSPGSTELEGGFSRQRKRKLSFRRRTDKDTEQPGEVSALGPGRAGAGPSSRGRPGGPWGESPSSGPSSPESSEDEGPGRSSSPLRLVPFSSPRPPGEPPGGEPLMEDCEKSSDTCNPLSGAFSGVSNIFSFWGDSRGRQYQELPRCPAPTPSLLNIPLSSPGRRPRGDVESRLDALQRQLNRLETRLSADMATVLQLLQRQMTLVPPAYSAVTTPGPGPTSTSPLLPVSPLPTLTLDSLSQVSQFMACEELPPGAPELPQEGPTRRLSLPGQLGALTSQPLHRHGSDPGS

[6] = Inhibition of Voltage-gated sodium channel at 30 uM
Mus musculus [7] = experiment: Inhibition of Shh pathway in mouse medulloblastoma allograft model assessed as reduction in tumor Gli-1 mRNA expression at 80 mg/kg, po administered as single dose; type: functional, organism-based; design: dose 80 mg/kg; details: TDE = time-dependent effect; summary of the method: as §1
Canis familiaris [8] = experiment: Toxicity in iv dosed vagotomized dog assessed as change in cardiovascular parameters; type: organism-based, Canis lupus familiaris, Heart; details: in vivo
Mus musculus [9] = experiment: Toxicity in mouse medulloblastoma allograft model assessed as adverse effects at 40 mg/kg, po bid for 3 weeks; type: organism-based; design: dose 40 mg/kg, route oral; details: in vivo, 504 h; summary of the method: as §2
Mus musculus [10] = experiment: Toxicity in mouse medulloblastoma allograft model assessed as adverse effects at 120 mg/kg, po bid for 3 weeks; type: organism-based; design: dose 120 mg/kg, route oral; details: in vivo, 504 h; summary of the method: as §2
Rattus norvegicus = species: Rattus norvegicus; experiment: Clearance in rat; type: ADME, organism-based; details: in vivo
[11] = Volume of distribution at steady state in dog; type: ADME, organism-based, Canis lupus familiaris; details: in vivo, read-out: Vdss
[12] = Oral bioavailability in dog; type: ADME, organism-based, Canis lupus familiaris; details: in vivo
[13] = Oral bioavailability in rat; type: ADME, organism-based; details: in vivo
Mus musculus [14] = experiment: Inhibition of Shh pathway in mouse medulloblastoma allograft model assessed as reduction in tumor Gli-1 mRNA expression at 80 mg/kg, po administered as single dose measured after 4 hrs; type: functional; summary of the method: as §1
Protein smoothened [15] = target: T1, Protein smoothened; experiment: Displacement of BODIPY-cyclopamine from human Smo expressed in HEK293 cells in presence of 2% fetal calf serum; type: cell-based; summary of the method: as §3
Mus musculus [16] = experiment: Toxicity in mouse medulloblastoma allograft model assessed as adverse effects at 80 mg/kg, po bid for 3 weeks; type: organism-based; design: dose 80 mg/kg, route oral; details: in vivo, 504 h; summary of the method: as §2
[17] = Volume of distribution at steady state in rat; type: ADME, organism-based; details: in vivo, read-out: Vdss
Canis familiaris [18] = experiment: Toxicity in iv dosed vagotomized dog assessed as change in hemodynamic parameters; type: organism-based, Canis lupus familiaris; details: in vivo
Mus musculus [19] = experiment: Inhibition of Shh pathway in mouse medulloblastoma allograft model assessed as reduction in tumor Gli-1 mRNA expression at 80 mg/kg, po administered as single dose measured after 6 hrs; type: functional; summary of the method: as §1
[20] = Half life in dog; type: ADME, organism-based, Canis lupus familiaris; details: in vivo
Mus musculus [21] = experiment: Toxicity in mouse medulloblastoma allograft model assessed as adverse effects at 160 mg/kg, po bid for 3 weeks; type: organism-based; design: dose 160 mg/kg, route oral; details: in vivo, 504 h; summary of the method: as §2
[22] = Half life in rat; type: ADME, organism-based; details: in vivo

SMILES: C[C@@]12CN(C(=O)Nc3ccnn3-c3ccccc3)CCN1C(=O)N([C@H]1C[C@@H]1c1ccccc1)C2=O
- inhibition in vivo at 80 mg/kg (Mus musculus [1]): > 85%
- IC50 (Cytochrome P450 3A4): > 40000 nM
- Cmax [2]: 16 µM
- Activity (Mus musculus [3]): Non-toxic
- IC50 (Cytochrome P450 2D6): > 40000 nM
- IC50 (Cytochrome P450 2C9): > 40000 nM
- clearance (Canis familiaris [4]): 22 mL/min/kg
- IC50 (Protein smoothened [5]): 22 nM
- inhibition at 30 µM (hERG (KCNH2)): 27%
- inhibition [6]: 45%
- inhibition (Mus musculus [7]): tde
- Activity (Canis familiaris [8]): Non-toxic
- Activity (Mus musculus [9]): Non-toxic
- Activity (Mus musculus [10]): Non-toxic
- clearance (Rattus norvegicus): 22 mL/min/kg
- Vd [11]: 2 L/kg
- bioavailability [12]: 52%
- bioavailability [13]: 40%
- inhibition in vivo at 80 mg/kg (Mus musculus [14]): 77%
- IC50 (Protein smoothened [15]): 13 nM
- Activity (Mus musculus [16]): Non-toxic
- Vd [17]: 2.9 L/kg
- Activity (Canis familiaris [18]): Non-toxic
- inhibition in vivo at 80 mg/kg (Mus musculus [19]): > 85%
- half-life [20]: 1.1 h
- Activity (Mus musculus [21]): Non-toxic
- half-life [22]: 5.1 h

Reference: ChEMBL document CHEMBL1811786, “Identification of MK-5710 ((8aS)-8a-methyl-1,3-dioxo-2-[(1S,2R)-2-phenylcyclo- propyl]-N-(1-phenyl-1H-pyrazol-5-yl)hexahydro-imidazo[1,5-a]pyrazine-7(1H)-carboxamide), a potent smoothened antagonist for use in Hedgehog pathway dependent malignancies, part 2” (Bioorg Med Chem Lett, 2011)
